# The source made the active and inactive calls. The rule behind the calls is not given here.
# Tested on: MCF7
# Test: Growth inhibition of human MCF7 cells at 10 uM after 48 hrs by fluorescein diacetate cell viability assay relative to 4-HPR
# Format: functional
# Method in brief: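 MCF-7 human breast cancer cells received a single dose at a final 10−5M, with vehicle at 0.2% ethanol. Live cells were counted 48 hrs later by fluorescein diacetate viability assay. Activity was scored on a +/++/+++ scale against 4-HPR.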
row,Compound,Activity
1,CC1=C(/C=C/C(C)=C/C=C/C(C)=C/C(=O)Nc2ccc(O)cc2)C(C)(C)CCC1 [FENRETINIDE],>=100%
2,CC1=C(/C=C/C(C)=C/C=C/C(C)=C/C(=O)Nc2cc(Cl)ccc2O)C(C)(C)CCC1,>=50%
3,CC1=C(/C=C/C(C)=C/C=C/C(C)=C/C(=O)N(C)c2ccc(O)cc2)C(C)(C)CCC1,>=25%
4,CC1=C(/C=C/C(C)=C/C=C/C(C)=C/C(=O)Nc2ccc(N)cc2)C(C)(C)CCC1,>=50%
5,COc1ccc(NC(=O)/C=C(C)/C=C/C=C(C)/C=C/C2=C(C)CCCC2(C)C)cc1,>=25%
6,CC1=C(/C=C/C(C)=C/C=C/C(C)=C/C(=O)Nc2ccc(C)c(O)c2)C(C)(C)CCC1,>=100%
7,CC1=C(/C=C/C(C)=C/C=C/C(C)=C/C(=O)Nc2ccccc2)C(C)(C)CCC1,>=25%
8,COC(=O)c1ccc(NC(=O)/C=C(C)/C=C/C=C(C)/C=C/C2=C(C)CCCC2(C)C)c(O)c1,>=25%
9,COC(=O)c1cc(NC(=O)/C=C(C)/C=C/C=C(C)/C=C/C2=C(C)CCCC2(C)C)ccc1O,>=25%
10,CC1=C(/C=C/C(C)=C/C=C/C(C)=C/C(=O)Nc2ccccc2C(=O)O)C(C)(C)CCC1,>=25%
11,CC1=C(/C=C/C(C)=C/C=C/C(C)=C/C(=O)Nc2ccc(Cl)c(Cl)c2)C(C)(C)CCC1,>=25%
12,CC1=C(/C=C/C(C)=C/C=C/C(C)=C/C(=O)Nc2cccc(CO)c2)C(C)(C)CCC1,>=25%
13,CC1=C(/C=C/C(C)=C/C=C/C(C)=C/C(=O)Nc2ccc(Cl)cc2)C(C)(C)CCC1,>=25%
14,CC1=C(/C=C/C(C)=C/C=C/C(C)=C/C(=O)Nc2ccc([N+](=O)[O-])cc2O)C(C)(C)CCC1,>=100%
15,CC1=C(/C=C/C(C)=C/C=C/C(C)=C/C(=O)Nc2cc([N+](=O)[O-])ccc2O)C(C)(C)CCC1,>=25%
16,CC1=C(/C=C/C(C)=C/C=C/C(C)=C/C(=O)Nc2ccc(C)cc2O)C(C)(C)CCC1,>=50%
17,CC1=C(/C=C/C(C)=C/C=C/C(C)=C/C(=O)Nc2ccc(O)c(Cl)c2)C(C)(C)CCC1,>=50%

# Tested on: MCF7
# Test: Induction of apoptosis in human MCF7 cells at 10 uM after 48 hrs by TUNEL assay relative to 4-HPR
# Format: functional, cell-based
# Method in brief: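 MCF-7 cells received a single dose at 10−5M, with vehicle as control. After 48 hr the % of TUNEL-labeled cells was scored. Values are means (+SEM) of three independent cell culture experiments, compared with standard 4-HPR.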
row,Compound,Activity
1,CC1=C(/C=C/C(C)=C/C=C/C(C)=C/C(=O)Nc2ccc(C)c(O)c2)C(C)(C)CCC1,Active
2,COC(=O)c1ccc(NC(=O)/C=C(C)/C=C/C=C(C)/C=C/C2=C(C)CCCC2(C)C)c(O)c1,Active
3,CC1=C(/C=C/C(C)=C/C=C/C(C)=C/C(=O)Nc2ccc([N+](=O)[O-])cc2O)C(C)(C)CCC1,Active

# — ChEMBL document CHEMBL1138424, “Solid phase-assisted synthesis and screening of a small library of N-(4-hydroxyphenyl)retinamide (4-HPR) analogs” (2007)
